A short description of assay [1]: Fold selectivity for classIIa HDAC.
Assay [2] is described as follows: Inhibitory activity afgainst maize Histone deacetylase 1-A. Also noted: species or system Zea mays.
Assay [3] is described as follows: Inhibitory activity against maize Histone deacetylase 1-B. On the set-up: species or system Zea mays.
In another assay the target is T1, Histone deacetylase HD2 (Zea mays, UniProt Q94F81).
T1 sequence (Q94F81 whole entry): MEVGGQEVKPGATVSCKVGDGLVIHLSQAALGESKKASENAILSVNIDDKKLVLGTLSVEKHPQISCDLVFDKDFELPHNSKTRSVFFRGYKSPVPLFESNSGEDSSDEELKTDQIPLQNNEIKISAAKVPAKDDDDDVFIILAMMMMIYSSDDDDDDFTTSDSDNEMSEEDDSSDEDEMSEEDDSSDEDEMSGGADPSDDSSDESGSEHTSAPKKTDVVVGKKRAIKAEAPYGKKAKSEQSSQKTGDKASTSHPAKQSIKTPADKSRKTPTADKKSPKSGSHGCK
As to the kind of experiment: Tested for maize Histone deacetylase 2 inhibitory activity. Summed up:
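Purified maize HD2 enzyme was incubated with compounds and [³H]-acetate pre-labeled chicken reticulocyte histones (added from a 4 mg/mL stock) for 30 min at 30 °C. The reaction was stopped with HCl/acetate, and released [³H]-acetate was extracted into ethyl acetate. The upper phase was counted by liquid scintillation. IC50 is the mean of at least three separate experiments.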

In assay [4] the target is T2, Histone deacetylase 1 (Homo sapiens, UniProt Q13547). The assay is described as follows: Inhibition of Histone deacetylase 1 induced acetylated histone in mammalian cells. The assay is classed as cell-based.
T2 sequence (Q13547 whole entry): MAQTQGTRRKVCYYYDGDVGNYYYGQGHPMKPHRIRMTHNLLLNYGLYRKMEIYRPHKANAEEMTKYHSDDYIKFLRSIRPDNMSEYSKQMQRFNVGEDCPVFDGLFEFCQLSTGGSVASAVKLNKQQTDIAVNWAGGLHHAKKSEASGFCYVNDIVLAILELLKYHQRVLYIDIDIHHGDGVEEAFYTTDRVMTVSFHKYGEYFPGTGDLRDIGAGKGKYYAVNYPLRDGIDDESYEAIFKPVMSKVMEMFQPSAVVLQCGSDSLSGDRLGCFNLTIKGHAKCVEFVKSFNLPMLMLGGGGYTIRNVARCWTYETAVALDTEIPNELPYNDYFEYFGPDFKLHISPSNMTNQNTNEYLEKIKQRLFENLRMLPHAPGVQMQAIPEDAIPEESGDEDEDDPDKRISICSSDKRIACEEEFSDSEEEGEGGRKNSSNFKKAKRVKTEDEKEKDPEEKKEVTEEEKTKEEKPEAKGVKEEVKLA
The target of assay [5] is T3, Protein deacetylase HDAC6 (Homo sapiens, UniProt Q9UBN7).
T3 sequence (Q9UBN7 whole entry): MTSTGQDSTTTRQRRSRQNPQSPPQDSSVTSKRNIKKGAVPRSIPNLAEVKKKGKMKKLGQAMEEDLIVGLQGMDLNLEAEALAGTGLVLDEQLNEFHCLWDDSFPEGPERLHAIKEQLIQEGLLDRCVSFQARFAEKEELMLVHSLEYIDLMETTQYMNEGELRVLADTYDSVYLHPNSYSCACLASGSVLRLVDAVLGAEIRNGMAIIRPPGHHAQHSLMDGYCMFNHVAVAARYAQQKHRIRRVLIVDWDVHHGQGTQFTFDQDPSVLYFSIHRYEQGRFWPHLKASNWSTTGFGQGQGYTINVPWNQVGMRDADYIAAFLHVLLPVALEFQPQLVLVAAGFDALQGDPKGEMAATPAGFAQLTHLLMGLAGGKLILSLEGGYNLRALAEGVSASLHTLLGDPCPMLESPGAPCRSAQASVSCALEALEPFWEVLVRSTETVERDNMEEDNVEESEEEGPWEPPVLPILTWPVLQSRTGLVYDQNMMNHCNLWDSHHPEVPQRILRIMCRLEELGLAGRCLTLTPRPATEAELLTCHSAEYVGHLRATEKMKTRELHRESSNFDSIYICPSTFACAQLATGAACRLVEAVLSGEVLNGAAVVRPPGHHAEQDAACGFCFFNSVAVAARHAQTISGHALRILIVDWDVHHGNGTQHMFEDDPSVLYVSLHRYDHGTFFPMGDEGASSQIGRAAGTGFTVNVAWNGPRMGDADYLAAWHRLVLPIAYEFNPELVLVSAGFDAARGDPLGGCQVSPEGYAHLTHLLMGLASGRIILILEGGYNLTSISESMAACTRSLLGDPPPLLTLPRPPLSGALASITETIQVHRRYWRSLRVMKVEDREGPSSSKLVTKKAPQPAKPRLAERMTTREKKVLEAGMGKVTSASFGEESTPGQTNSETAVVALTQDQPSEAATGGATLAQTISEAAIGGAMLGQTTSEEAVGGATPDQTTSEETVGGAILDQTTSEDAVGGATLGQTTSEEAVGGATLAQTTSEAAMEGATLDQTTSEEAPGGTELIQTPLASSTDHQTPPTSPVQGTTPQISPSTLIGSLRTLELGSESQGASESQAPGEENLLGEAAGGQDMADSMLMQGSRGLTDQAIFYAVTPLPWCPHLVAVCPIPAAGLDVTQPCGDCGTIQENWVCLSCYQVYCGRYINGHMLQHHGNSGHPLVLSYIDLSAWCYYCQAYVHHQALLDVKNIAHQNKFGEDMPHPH
As to the kind of experiment: (§1) Tested for inhibition of Histone deacetylase 6 induced acetylated tubulin in mammalian cells. Format: cell-based.

The target in assay [6] is T2, Histone deacetylase 1. The assay is described as follows: Inhibition of Histone deacetylase 1 induced acetylated histone in mammalian cells. The assay is classed as cell-based.
Another assay deals with Histone deacetylase 4 (Homo sapiens, UniProt P56524). As to the kind of experiment: Inhibition of Histone deacetylase 4 in mammalian cells. Format: cell-based.
Sequence of Histone deacetylase 4 (P56524 whole entry): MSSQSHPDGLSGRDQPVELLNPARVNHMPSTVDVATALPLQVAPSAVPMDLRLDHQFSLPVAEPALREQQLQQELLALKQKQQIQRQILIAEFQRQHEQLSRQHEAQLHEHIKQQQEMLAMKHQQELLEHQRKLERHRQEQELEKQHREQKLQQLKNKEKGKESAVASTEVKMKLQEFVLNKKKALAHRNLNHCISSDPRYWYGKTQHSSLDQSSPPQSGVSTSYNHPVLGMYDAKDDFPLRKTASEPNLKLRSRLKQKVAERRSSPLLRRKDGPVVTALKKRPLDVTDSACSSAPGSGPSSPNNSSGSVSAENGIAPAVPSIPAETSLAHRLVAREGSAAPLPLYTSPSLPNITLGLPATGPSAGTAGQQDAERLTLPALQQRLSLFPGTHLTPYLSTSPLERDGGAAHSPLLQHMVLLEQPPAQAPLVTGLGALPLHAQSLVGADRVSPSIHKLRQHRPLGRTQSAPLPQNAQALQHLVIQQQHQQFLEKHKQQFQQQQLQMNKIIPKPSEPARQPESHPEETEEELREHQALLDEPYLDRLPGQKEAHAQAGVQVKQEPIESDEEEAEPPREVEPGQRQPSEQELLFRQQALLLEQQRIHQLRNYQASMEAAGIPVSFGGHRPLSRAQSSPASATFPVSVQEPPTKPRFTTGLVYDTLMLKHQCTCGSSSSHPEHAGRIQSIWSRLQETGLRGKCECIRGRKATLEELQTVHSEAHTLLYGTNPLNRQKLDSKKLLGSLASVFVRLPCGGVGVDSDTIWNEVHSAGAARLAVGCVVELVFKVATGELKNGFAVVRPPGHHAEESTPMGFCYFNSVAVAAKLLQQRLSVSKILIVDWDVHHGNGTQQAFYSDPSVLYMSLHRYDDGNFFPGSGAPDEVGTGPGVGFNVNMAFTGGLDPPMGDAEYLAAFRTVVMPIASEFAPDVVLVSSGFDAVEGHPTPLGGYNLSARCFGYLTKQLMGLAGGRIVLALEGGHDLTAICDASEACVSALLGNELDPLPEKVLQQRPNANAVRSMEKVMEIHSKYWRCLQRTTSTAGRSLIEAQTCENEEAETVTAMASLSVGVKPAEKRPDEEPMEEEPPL
Assay [7] in a line: Inhibition of Histone deacetylase 4 in mammalian cells. The assay is classed as cell-based.
Assay [8] is described as follows: as §1. Format: cell-based.

Non-standard residues stand in square brackets, D forms with d. Residues, ends and D or L forms follow the SMILES beside them. ξ: configuration not given here. Aoe(9ξ) = N[C@@H](CCCCCC(=O)C1CO1)C(=O)O; dPip = O=C(O)[C@H]1CCCCN1

`Cc1cccc(C(=O)/C=C/c2cc(/C=C/C(=O)NO)n(C)c2)c1`: the Fold selectivity in assay [1] came to 12. The IC50 came out at 0.2 µM in assay [2], 2.5 µM in assay [3] and 7.9 µM against Histone deacetylase HD2.
Compound `Cn1cc(/C=C/C(=O)c2cccc(Cl)c2)cc1/C=C/C(=O)NO` yielded a Fold selectivity in assay [1] of 78. Besides, the IC50 in assay [2] worked out at 0.4 µM; in assay [3], 31.4 µM; at Histone deacetylase HD2, 24.2 µM.
At Histone deacetylase 1 [4], `C/C=C1\NC(=O)[C@H]2CSSCC/C=C/[C@H](CC(=O)N[C@H](C(C)C)C(=O)N2)OC(=O)[C@H](C(C)C)NC1=O` [ROMIDEPSIN] came in with an EC50 of 36 µM. In other words, the double-digit micromolar range.
Turning to `Cn1cc(/C=C/C(=O)c2ccccc2)cc1/C=C/C(=O)NO`, the half-inhibitory concentration (IC50) in [2] stood at 0.2 µM; in assay [3], 0.3 µM; against Histone deacetylase HD2, 0.28 µM.
Take `Cc1ccc(C(=O)/C=C/c2cc(/C=C/C(=O)NO)n(C)c2)cc1`: the Fold selectivity in assay [1] is 10. Besides, the IC50 worked out at 0.5 µM in assay [2], 4.8 µM in [3] and 10.2 µM on Histone deacetylase HD2.
Consider `O=C(CCCCC[C@@H]1NC(=O)[C@H]2CCCCN2C(=O)[C@H](Cc2ccccc2)NC(=O)[C@H](Cc2ccccc2)NC1=O)C1CO1` (some centres undefined) [TRAPOXIN A] (cyclo(FF[dPip][Aoe(9ξ)])), for which the results for the EC50 (in [5]; at Histone deacetylase 1 [6]) were 524 µM and 0.82 µM, respectively.
`C[C@@H]1NC(=O)[C@H](CCCCCC(=O)C2CO2)NC(=O)[C@H]2CCCN2C(=O)[C@H](C)NC1=O` (some centres undefined): the EC50 is 0.11 µM on Histone deacetylase 1 [4] and 360 µM in [5]. Also, the IC50 on Histone deacetylase 4 worked out at 0.0003 µM.
In the case of `C[C@@H]1NC(=O)[C@H](CCCCCC(=O)NO)NC(=O)[C@H]2CCCN2C(=O)[C@H](C)NC1=O`, the EC50 was 1.9 µM at Histone deacetylase 1 [4] and 19 µM in [5]. The compound also displayed a 50% inhibitory concentration (IC50) on Histone deacetylase 4 of 0.0027 µM.
With `Cn1cc(/C=C/C(=O)c2ccccc2Cl)cc1/C=C/C(=O)NO`, in [1], the Fold selectivity is 32. Besides, the IC50 in assay [2] is 0.05 µM; in assay [3], 1.6 µM; on Histone deacetylase HD2, 5.2 µM.
In the case of `Cn1cc(/C=C/C(=O)c2ccc(Cl)cc2)cc1/C=C/C(=O)NO`, the IC50 in [2] was determined as 18.6 µM; in assay [3], 29.4 µM; on Histone deacetylase HD2, 25.2 µM.
As to `CC(/C=C/C(=O)NO)=C\[C@@H](C)C(=O)c1ccc(N(C)C)cc1` [TRICHOSTATIN], the figures for the IC50 in assay [7], in assay [2] and in assay [3] were 0.038 µM, 0.0008 µM and 0.0004 µM, respectively. Moreover, the EC50 in assay [8] is 8.6 µM.
`Cc1ccccc1C(=O)/C=C/c1cc(/C=C/C(=O)NO)n(C)c1` had a Fold selectivity in assay [1] of 7. The IC50 in [2] came to 0.06 µM; in assay [3], 0.4 µM; against Histone deacetylase HD2 it was 0.27 µM.

The values above are taken from ChEMBL document CHEMBL1145751, “Discovery of (aryloxopropenyl)pyrrolyl hydroxyamides as selective inhibitors of class IIa histone deacetylase homologue HD1-A” (J Med Chem, 2003).
